# What was measured:
# Hs-578T = assay: Cytotoxicity against human Hs 578T cells after 48 hrs by SRB assay; format: functional; settings: for GI50: read-out: pGI50 (converted)
# SR [1] = assay: Growth inhibition of human SR cells assessed as cell growth at 10^-5 M incubated for 48 hrs by sulforhodamine B assay relative to control; format: functional; settings: read-out: Activity
# NCI-H23 = assay: Cytotoxicity against human NCI-H23 cells after 48 hrs by SRB assay; format: functional; settings: NCI-H23, 48 h; for GI50: read-out: pGI50 (converted)
# SK-MEL-2 [2] = assay: Cytotoxicity against human SK-MEL-2 cells after 48 hrs by SRB assay; format: functional; settings: SK-MEL-2, 48 h; for CC50: read-out: LC50 (the source's name); for GI50: read-out: pGI50 (converted)
# UACC-62 = assay: Growth inhibition of human UACC62 cells assessed as cell growth at 10^-6 M incubated for 48 hrs by sulforhodamine B assay relative to control; format: functional; settings: UACC-62, 48 h, read-out: Activity
# L1210 = assay: Antiproliferative activity against mouse L1210 cells after 48 hrs by Coulter counter method; format: functional, cell-based; settings: L1210, 48 h
# Summary of the method: (§1)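 Cell count assay in 96-well microtiter plates; (5–7.5) × 10⁴ tumor cells per well plus test compound. Cells proliferated at 37 °C in humidified CO₂-controlled atmosphere, 48 h for murine leukemia L1210, 72 h for human lymphocytic CEM and cervix carcinoma HeLa. Counted by Coulter counter; IC₅₀ is the concentration that inhibits proliferation by 50%.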
# OVCAR-3 = assay: Growth inhibition of human OVCAR3 cells assessed as cell growth at 10^-7 M incubated for 48 hrs by sulforhodamine B assay relative to control; format: functional; settings: OVCAR-3, 48 h, read-out: Activity
# HeLa = assay: Antiproliferative activity against human HeLa cells after 72 hrs by Coulter counter method; format: functional, cell-based; summary of the method: as §1
# Malme-3M = assay: Growth inhibition of human MALME-3M cells assessed as cell growth at 10^-5 M incubated for 48 hrs by sulforhodamine B assay relative to control; format: functional; settings: read-out: Activity
# SF-539 = assay: Growth inhibition of human SF539 cells assessed as cell growth at 10^-6 M incubated for 48 hrs by sulforhodamine B assay relative to control; format: functional; settings: SF-539, 48 h, read-out: Activity
# OVCAR-4 [3] = assay: Growth inhibition of human OVCAR4 cells assessed as cell growth at 10^-4 M incubated for 48 hrs by sulforhodamine B assay relative to control; format: functional; settings: OVCAR-4, 48 h, read-out: Activity
# HL-60(TB) = assay: Growth inhibition of human HL-60(TB) cells assessed as cell growth at 10^-6 M incubated for 48 hrs by sulforhodamine B assay relative to control; format: functional; settings: HL-60, 48 h, read-out: Activity
# SK-OV-3 = assay: Growth inhibition of human SKOV3 cells assessed as cell growth at 10^-7 M incubated for 48 hrs by sulforhodamine B assay relative to control; format: functional; settings: SK-OV-3, 48 h, read-out: Activity
# MCF7 = assay: Cytotoxicity against human MCF7 cells after 48 hrs by SRB assay; format: functional; settings: MCF7, 48 h; for GI50: read-out: pGI50 (converted)
# HCT-15 = assay: Growth inhibition of human HCT15 cells assessed as cell growth at 10^-7 M incubated for 48 hrs by sulforhodamine B assay relative to control; format: functional; settings: HCT-15, 48 h, read-out: Activity
# HOP-62 = assay: Cytotoxicity against human HOP62 cells after 48 hrs by SRB assay; format: functional; settings: HOP-62, 48 h; for GI50: read-out: pGI50 (converted); for CC50: read-out: pLC50 (the source's name) (converted)
# MDA-MB-231 = assay: Growth inhibition of human MDA-MB-231 cells assessed as cell growth at 10^-4 M incubated for 48 hrs by sulforhodamine B assay relative to control; format: functional; settings: MDA-MB-231, 48 h, read-out: Activity
# RXF 393 = assay: Growth inhibition of human RXF393 cells assessed as cell growth at 10^-7 M incubated for 48 hrs by sulforhodamine B assay relative to control; format: functional; settings: RXF 393, 48 h, read-out: Activity
# ACHN [4] = assay: Growth inhibition of human ACHN cells assessed as cell growth at 10^-4 M incubated for 48 hrs by sulforhodamine B assay relative to control; format: functional; settings: read-out: Activity
# SF-268 = assay: Cytotoxicity against human SF268 cells after 48 hrs by SRB assay; format: functional; settings: SF-268, 48 h; for GI50: read-out: pGI50 (converted)
# SNB-19 [5] = assay: Growth inhibition of human SNB19 cells assessed as cell growth at 10^-5 M incubated for 48 hrs by sulforhodamine B assay relative to control; format: functional; settings: SNB-19, 48 h, read-out: Activity
# ACHN [6] = assay: Growth inhibition of human ACHN cells assessed as cell growth at 10^-7 M incubated for 48 hrs by sulforhodamine B assay relative to control; format: functional; settings: read-out: Activity
# SNB-19 [7] = assay: Growth inhibition of human SNB19 cells assessed as cell growth at 10^-7 M incubated for 48 hrs by sulforhodamine B assay relative to control; format: functional; settings: SNB-19, 48 h, read-out: Activity
# SR [8] = assay: Growth inhibition of human SR cells assessed as cell growth at 10^-4 M incubated for 48 hrs by sulforhodamine B assay relative to control; format: functional; settings: read-out: Activity
# OVCAR-4 [9] = assay: Growth inhibition of human OVCAR4 cells assessed as cell growth at 10^-6 M incubated for 48 hrs by sulforhodamine B assay relative to control; format: functional; settings: OVCAR-4, 48 h, read-out: Activity
# NCI-H226 = assay: Growth inhibition of human NCI-H226 cells assessed as cell growth at 10^-6 M incubated for 48 hrs by sulforhodamine B assay relative to control; format: functional; settings: NCI-H226, 48 h, read-out: Activity
# HOP-92 = assay: Growth inhibition of human HOP92 cells assessed as cell growth at 10^-7 M incubated for 48 hrs by sulforhodamine B assay relative to control; format: functional; settings: HOP-92, 48 h, read-out: Activity
# SK-MEL-2 [10] = assay: Growth inhibition of human SK-MEL-2 cells assessed as cell growth at 10^-7 M incubated for 48 hrs by sulforhodamine B assay relative to control; format: functional; settings: SK-MEL-2, 48 h, read-out: Activity
# SF-295 = assay: Growth inhibition of human SF295 cells assessed as cell growth at 10^-6 M incubated for 48 hrs by sulforhodamine B assay relative to control; format: functional; settings: SF-295, 48 h, read-out: Activity
# OVCAR-5 = assay: Growth inhibition of human OVCAR5 cells assessed as cell growth at 10^-4 M incubated for 48 hrs by sulforhodamine B assay relative to control; format: functional; settings: OVCAR-5, 48 h, read-out: Activity
# BT-549 = assay: Growth inhibition of human BT549 cells assessed as cell growth at 10^-8 M incubated for 48 hrs by sulforhodamine B assay relative to control; format: functional; settings: BT-549, 48 h, read-out: Activity
# [11] = read-out: pLC50 (the source's name) (converted)
# [12] = read-out: LC50 (the source's name)
smiles,measurement,setting,value
C#C[C@@]1(O)[C@@H](CO)O[C@@H](n2ccc3c(N)ncnc32)[C@@H]1O,TGI,Hs-578T; read-out: TGI,> 100 µM
same,GI50,Hs-578T,4.68 µM
same,CC50,Hs-578T; [11],> 100 µM
same,TGI,Hs-578T; read-out: pTGI,> 100 µM
same,growth at 10 µM,SR [1],15%
same,CC50,NCI-H23; [12],> 100 µM
same,TGI,NCI-H23; read-out: TGI,4.32 µM
same,GI50,NCI-H23,1.17 µM
same,TGI,NCI-H23; read-out: pTGI (converted),4.37 µM
same,CC50,SK-MEL-2 [2],> 100 µM
same,TGI,SK-MEL-2 [2]; read-out: TGI,6.32 µM
same,GI50,SK-MEL-2 [2],1.38 µM
same,TGI,SK-MEL-2 [2]; read-out: pTGI (converted),6.31 µM
same,growth at 1 µM,UACC-62,82%
same,IC50,L1210,0.38 µM
same,growth at 0.1 µM,OVCAR-3,106%
same,IC50,HeLa,0.88 µM
same,growth at 10 µM,Malme-3M,-25%
same,growth at 1 µM,SF-539,88%
same,growth at 100 µM,OVCAR-4 [3],-100%
same,growth at 1 µM,HL-60(TB),68%
same,growth at 0.1 µM,SK-OV-3,92%
same,TGI,MCF7; read-out: TGI,5.66 µM
same,GI50,MCF7,0.24 µM
same,CC50,MCF7; [11],85.1 µM
same,TGI,MCF7; read-out: pTGI (converted),5.62 µM
same,growth at 0.1 µM,HCT-15,93%
same,TGI,HOP-62; read-out: TGI,7.91 µM
same,GI50,HOP-62,2.04 µM
same,CC50,HOP-62,> 100 µM
same,TGI,HOP-62; read-out: pTGI (converted),7.94 µM
same,growth at 100 µM,MDA-MB-231,-53%
same,growth at 0.1 µM,RXF 393,111%
same,growth at 100 µM,ACHN [4],-24%
same,TGI,SF-268; read-out: TGI,26.1 µM
same,GI50,SF-268,2.34 µM
same,CC50,SF-268; [11],> 100 µM
same,TGI,SF-268; read-out: pTGI (converted),26.3 µM
same,growth at 10 µM,SNB-19 [5],-15%
same,growth at 0.1 µM,ACHN [6],101%
same,growth at 0.1 µM,SNB-19 [7],98%
same,growth at 100 µM,SR [8],11%
same,growth at 1 µM,OVCAR-4 [9],75%
same,growth at 1 µM,NCI-H226,92%
same,growth at 0.1 µM,HOP-92,104%
same,growth at 0.1 µM,SK-MEL-2 [10],90%
same,growth at 1 µM,SF-295,74%
same,growth at 100 µM,OVCAR-5,-31%
same,growth at 0.01 µM,BT-549,89%
C#C[C@@]1(O)[C@@H](CO)O[C@@H](n2cc(F)c3c(N)ncnc32)[C@@H]1O,CC50,Hs-578T; [12],> 100 µM
same,TGI,Hs-578T; read-out: TGI,> 100 µM
same,GI50,Hs-578T,3.98 µM
same,TGI,Hs-578T; read-out: pTGI,> 100 µM
same,growth at 10 µM,SR [1],4%
same,TGI,NCI-H23; read-out: TGI,6.85 µM
same,GI50,NCI-H23,0.398 µM
same,CC50,NCI-H23; [11],> 100 µM
same,TGI,NCI-H23; read-out: pTGI (converted),6.92 µM
same,CC50,SK-MEL-2 [2],> 100 µM
same,TGI,SK-MEL-2 [2]; read-out: TGI,2.87 µM
same,GI50,SK-MEL-2 [2],0.447 µM
same,TGI,SK-MEL-2 [2]; read-out: pTGI (converted),2.88 µM
same,growth at 1 µM,UACC-62,12%
same,IC50,L1210,0.035 µM
same,growth at 0.1 µM,OVCAR-3,107%
same,IC50,HeLa,0.15 µM
same,growth at 10 µM,Malme-3M,-34%
same,growth at 1 µM,SF-539,60%
same,growth at 100 µM,OVCAR-4 [3],-25%
same,growth at 1 µM,HL-60(TB),20%
same,growth at 0.1 µM,SK-OV-3,81%
same,CC50,MCF7; [12],> 100 µM
same,GI50,MCF7,0.102 µM
same,growth at 0.1 µM,HCT-15,79%
same,TGI,HOP-62; read-out: TGI,7.79 µM
same,GI50,HOP-62,0.575 µM
same,CC50,HOP-62,> 100 µM
same,TGI,HOP-62; read-out: pTGI (converted),7.76 µM
same,growth at 100 µM,MDA-MB-231,-35%
same,growth at 0.1 µM,RXF 393,102%
same,growth at 100 µM,ACHN [4],2%
same,CC50,SF-268; [12],> 100 µM
same,TGI,SF-268; read-out: TGI,78.3 µM
same,GI50,SF-268,0.759 µM
same,TGI,SF-268; read-out: pTGI (converted),77.6 µM
same,growth at 10 µM,SNB-19 [5],7%
same,growth at 0.1 µM,ACHN [6],75%
same,growth at 0.1 µM,SNB-19 [7],79%
same,growth at 100 µM,SR [8],3%
same,growth at 1 µM,OVCAR-4 [9],50%
same,growth at 1 µM,NCI-H226,32%
same,growth at 0.1 µM,HOP-92,-1%
same,growth at 0.1 µM,SK-MEL-2 [10],101%
same,growth at 1 µM,SF-295,40%
same,growth at 100 µM,OVCAR-5,7%
same,growth at 0.01 µM,BT-549,98%
